Reference: ChEMBL document CHEMBL3585325, “Discovery of (1R,2S)-2-{[(2,4-Dimethylpyrimidin-5-yl)oxy]methyl}-2-(3-fluorophenyl)-N-(5-fluoropyridin-2-yl)cyclopropanecarboxamide (E2006): A Potent and Efficacious Oral Orexin Receptor Antagonist” (J Med Chem, 2015)

Key:
[1] = target: T1, Orexin/Hypocretin receptor type 1 (Homo sapiens, UniProt O43613); experiment: Binding affinity to human OX1R by radioligand displacement binding assay
T1 sequence (O43613 whole entry): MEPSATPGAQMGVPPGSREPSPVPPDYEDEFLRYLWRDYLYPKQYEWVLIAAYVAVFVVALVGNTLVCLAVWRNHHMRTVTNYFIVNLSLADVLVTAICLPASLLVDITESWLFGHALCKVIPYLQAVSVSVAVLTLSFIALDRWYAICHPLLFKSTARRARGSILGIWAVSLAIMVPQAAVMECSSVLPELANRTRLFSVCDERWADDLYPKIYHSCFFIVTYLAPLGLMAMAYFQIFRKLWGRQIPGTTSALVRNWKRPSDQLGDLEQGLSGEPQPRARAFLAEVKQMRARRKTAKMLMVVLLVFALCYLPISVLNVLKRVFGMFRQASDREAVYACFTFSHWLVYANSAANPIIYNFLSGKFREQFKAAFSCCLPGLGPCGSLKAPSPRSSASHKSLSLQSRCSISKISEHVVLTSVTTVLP
Summary of the method: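 Ki values come from single experiments run in triplicate.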

CYP3A = CYP3A (Homo sapiens, UniProt P08684+P20815+P24462+Q9HB55); experiment: Time dependent inhibition of CYP3A in human liver microsomes assessed as enzyme activity using midazolam as substrate at 10 uM incubated for 30 mins prior to substrate addition for 10 mins by LC-MS/MS analysis; format: ADME; set-up: scale not given: the % may be the effect or the level left; conditions: probe midazolam, read-out: Activity
Summary of the method: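 Test compound at 10 μM preincubated 30 min at 37 °C with human liver microsomes (0.2 mg/mL), with or without an NADPH-generating system. Mixture then diluted 10-fold into a marker-substrate cocktail plus NADPH system and incubated 10 min at 37 °C. Midazolam served as the CYP3A probe. Metabolites measured by LC−MS/MS. Result is the residual activity with NADPH relative to without, as % of control.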

[2] = target: Voltage-gated inwardly rectifying potassium channel KCNH2 (Homo sapiens, UniProt Q12809); experiment: Inhibition of human ERG
[3] = Half life in C57BL/6NCrlCrlj mouse at 10 mg/kg, po by LC-MS/MS analysis; format: ADME, organism-based; conditions: in vivo
Summary of the method: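 Male C57BL/6NCrlCrlj mice dosed orally at 10 mg/kg in 10% Cremophor EL, 5% DMSO in saline. Tail-vein blood was taken at set time points and spun to plasma. Quantified by LC-MS/MS (MRM, positive mode) with internal standard and a 1/x²-weighted calibration. Parameters came from noncompartmental analysis.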

Chain of Voltage-gated inwardly rectifying potassium channel KCNH2 (Q12809 whole entry): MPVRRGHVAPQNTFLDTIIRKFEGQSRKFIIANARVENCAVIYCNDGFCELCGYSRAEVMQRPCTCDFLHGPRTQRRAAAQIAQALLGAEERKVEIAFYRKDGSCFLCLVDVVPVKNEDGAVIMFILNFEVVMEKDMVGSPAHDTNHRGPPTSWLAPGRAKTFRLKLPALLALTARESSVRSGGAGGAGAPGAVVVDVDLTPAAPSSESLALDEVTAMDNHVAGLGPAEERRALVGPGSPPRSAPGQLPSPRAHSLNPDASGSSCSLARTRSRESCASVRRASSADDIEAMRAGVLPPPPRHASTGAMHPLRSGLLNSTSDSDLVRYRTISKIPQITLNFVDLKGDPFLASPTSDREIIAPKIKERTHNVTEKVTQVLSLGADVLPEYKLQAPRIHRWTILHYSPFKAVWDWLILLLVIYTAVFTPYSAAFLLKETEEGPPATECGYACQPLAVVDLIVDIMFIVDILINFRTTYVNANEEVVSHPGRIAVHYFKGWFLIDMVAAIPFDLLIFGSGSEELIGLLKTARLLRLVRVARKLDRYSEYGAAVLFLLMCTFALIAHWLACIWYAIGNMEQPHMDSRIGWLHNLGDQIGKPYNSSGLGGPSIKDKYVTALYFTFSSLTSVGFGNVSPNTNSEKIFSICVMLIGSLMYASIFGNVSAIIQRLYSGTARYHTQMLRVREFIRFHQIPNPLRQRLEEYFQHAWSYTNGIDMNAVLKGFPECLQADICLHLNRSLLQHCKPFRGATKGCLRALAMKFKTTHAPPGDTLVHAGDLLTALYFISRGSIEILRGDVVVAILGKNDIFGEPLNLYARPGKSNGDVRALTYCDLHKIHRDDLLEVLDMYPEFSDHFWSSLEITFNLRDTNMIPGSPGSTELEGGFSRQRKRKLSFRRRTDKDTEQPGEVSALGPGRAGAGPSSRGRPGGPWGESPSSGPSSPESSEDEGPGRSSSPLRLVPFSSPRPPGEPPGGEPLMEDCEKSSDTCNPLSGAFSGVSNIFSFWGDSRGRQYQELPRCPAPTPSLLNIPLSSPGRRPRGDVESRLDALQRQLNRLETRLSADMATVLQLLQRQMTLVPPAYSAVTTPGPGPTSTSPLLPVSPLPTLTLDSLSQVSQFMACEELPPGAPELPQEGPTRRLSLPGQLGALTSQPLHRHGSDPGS

Work on Cc1ncc(OC[C@@]2(c3cccc(F)c3)C[C@H]2C(=O)Nc2ccc(F)cn2)c(C)n1 [LEMBOREXANT] yielded a Ki [1] of 0.006 µM, an activity at 10 min, 10 µM (CYP3A) of 76% and an IC50 [2] of 6.1 µM. It also gave a half-life [3] of 2.2 h.
